Active and inactive are the calls of the source.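 How the source made its calls, unless noted: active means inhibition at or above 50% at 10 µM; inactive means inhibition below 50%.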
Tests used:
[1] = inhibitors of TNFa-induced NFkB p65 translocation, primary screen, imaging, HUVEC, MLSMR starter and 10KST1 sets (AID 438;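 active means inhibition above 20% together with a positive visual image hit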;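 further: compound added about 3h40 before a 20 min TNFalpha stimulation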;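 on inhibition: signal is the nuclear over cytoplasmic p65 intensity ratio per well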); conditions: HUVEC TNFa-induced p65 nuclear translocation; cell count: measured here: nuclei count (cytotoxicity indicator), at 2.08 µM; inhibition: at 2 µM, stronger effect = higher value, 0% TNFa-plus-vehicle, 100% no-TNFa wells
[2] = reduction of polyQ htt aggregates in cells – imaging, exon1htt(103Q)mCFP cells, high-content imaging, primary screen (AID 483;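 active means visual image review flags a hit and inhibition of aggregation exceeds 20%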;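 further: compound exposure lasted 3 days before fixation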;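 on nuclei count: percent of the per-plate median nuclei count of sample wells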); conditions: exon1htt(103Q)mCFP cell line, aggregate imaging, at 2 µM; inhibition of aggregation: stronger effect = higher value; nuclei count: measured here: cell count, toxicity
[3] = endothelial E-selectin expression blockers – imaging, HUVEC, immunofluorescence, MLSMR starter and 10KST1 sets, primary screen (AID 487;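 active means visually confirmed hit in the image check and inhibition above 20%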;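 on inhibition: signal is fraction of cell area covered by stained E-selectin grains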;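 on nuclei count: 100% = median nuclei count of all wells on the same plate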); conditions: HUVEC TNFalpha-induced E-selectin immunofluorescence imaging, at 2 µM; inhibition: stronger effect = higher value; nuclei count: measured here: cell number, toxicity
[4] = target: Voltage-gated potassium channel subunit beta-2 (Rattus norvegicus) (UniProt P62483); assay: inhibitors of rat Kvbeta2 reductase activity – biochemical, NADPH fluorescence, primary screen (AID 622;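 active means fluorescence slope higher than the sample average by over 3 SD, cut at about -0.22 in these data, passing the limit was not always enough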;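 further: slope of raw intensity against log time taken from 70 to 1610 s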); conditions: recombinant KvBeta, 4-cyanobenzaldehyde reduction, at 10 µM, stronger effect = higher value
[5] = target: Voltage-gated potassium channel subunit beta-2 (Rattus norvegicus) (UniProt P62483); assay: enhancers of rat Kvbeta2 NADPH turnover – biochemical, NADPH fluorescence, primary screen (AID 623;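 active means NADPH fluorescence slope more negative than the mean of all samples by about 3 SD, 99.7% confidence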;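 further: fluorescence intensity change per second fitted from 20 to 320 s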); conditions: Recombinant KvBeta, NADPH fluorescence decrease slope, 10 min; at 10 µM; stronger effect = lower value
[6] = target: Alpha-2C adrenergic receptor (Homo sapiens) (UniProt P18825); assay: compounds altering alpha2C-coupled GIRK flux – cell-based, HEK293 alpha2C/GIRK1/2, thallium flux, primary screen (AID 624;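 active means fluorescence slope after compound addition differing from the mean of all screened samples at 99.7% confidence, in either direction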;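 further: slope of fluorescence ratio to pre-addition baseline per second over 15 to 24 s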); conditions: thallium flux BTC fluorescence, at 10 µM, actives lie on both sides
[7] = inhibitors of larval lipid processing in zebrafish, primary screen, whole organism, PED6 fluorescence, gall bladder and intestine (AID 686;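 active means a full or partial loss of lipid-probe fluorescence in the fish gall bladder, intestine or both, judged by eye; inactive means no fluorescence loss, or compound toxic to the fish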;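 further: larvae 5 to 7 days old with five fish per well; signal comes from phospholipase A2 cleavage of quenched PED6 carried via bile; overnight exposure to compound and PED6 before scoring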); conditions: Zebrafish larvae PED6 lipid processing, fluorescence scoring; screened at 20 µM (by protocol)
Outline: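 Doses: 20 µM single dose. Test system: live zebrafish larvae aged 5-7 days, whole organism. Quantity: five larvae per well. Measured by: By-eye fluorescence microscopy. Reagent: ingested quenched lipid PED6 at 100 nM. Read-out: visual per-well fluorescence inhibition score. Times: overnight exposure of larvae to compound plus PED6.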

[8] = blockers of RIG-like receptor reporter activation – cell-based, Sendai virus stimulus, luciferase, 10K MLSCN set, TLR/RLR signaling modifier project, primary screen (AID 602276); conditions: HEK293 RL24 IRF3 luciferase reporter, at 10 µM, stronger effect = higher value;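 further: firefly luciferase from ISG56 promoter only with Renilla not read in this screen; 0% = Sendai virus plus DMSO and 100% = medium plus DMSO without virus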
[9] = TLR3 IRF3 reporter activation blockers – cell-based, poly I:C stimulus, luciferase, 10K MLSCN set, primary screen (AID 602277;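 active means inhibition of the reporter signal at or above 50%; inactive means inhibition below 50%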); conditions: HEK293-TLR3 RL24 IRF3 luciferase reporter, at 10 µM, stronger effect = higher value

Chain of Voltage-gated potassium channel subunit beta-2 (Rattus norvegicus) (P62483 whole entry, looked up): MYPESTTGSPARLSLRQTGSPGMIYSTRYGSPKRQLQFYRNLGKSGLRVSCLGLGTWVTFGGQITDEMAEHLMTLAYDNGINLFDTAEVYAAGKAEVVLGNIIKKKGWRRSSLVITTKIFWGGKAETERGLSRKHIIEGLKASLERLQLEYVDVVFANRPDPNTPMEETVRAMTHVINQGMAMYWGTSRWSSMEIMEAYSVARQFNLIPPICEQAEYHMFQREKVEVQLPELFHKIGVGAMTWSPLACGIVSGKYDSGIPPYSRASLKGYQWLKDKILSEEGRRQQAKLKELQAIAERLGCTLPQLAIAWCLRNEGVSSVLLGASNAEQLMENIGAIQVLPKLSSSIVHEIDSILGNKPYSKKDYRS
Chain of Alpha-2C adrenergic receptor (Homo sapiens) (P18825 whole entry, looked up): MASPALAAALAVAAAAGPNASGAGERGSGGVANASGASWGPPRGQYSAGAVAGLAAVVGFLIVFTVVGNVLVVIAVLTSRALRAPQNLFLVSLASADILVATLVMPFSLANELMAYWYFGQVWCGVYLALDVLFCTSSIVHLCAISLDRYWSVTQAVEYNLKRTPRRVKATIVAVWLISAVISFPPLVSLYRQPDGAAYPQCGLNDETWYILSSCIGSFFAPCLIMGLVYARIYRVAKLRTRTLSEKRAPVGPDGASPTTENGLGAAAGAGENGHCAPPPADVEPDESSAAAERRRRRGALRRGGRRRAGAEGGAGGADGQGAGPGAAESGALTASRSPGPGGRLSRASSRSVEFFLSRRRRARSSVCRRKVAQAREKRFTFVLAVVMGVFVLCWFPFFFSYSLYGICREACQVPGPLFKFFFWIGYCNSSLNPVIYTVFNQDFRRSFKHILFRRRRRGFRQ

Cc1ccc(S(=O)(=O)C(C#N)c2nc3ccccc3nc2OC(C)C)cc1 (stereo not given)
114%: nuclei count [3]
inactive: inhibition [1] 0% | inhibition of aggregation [2] -10.6% | inhibition [3] -79.1% | fluorescence slope [4] -0.38 | NADPH fluorescence slope [5] -8.6e-05 | slope [6] 0.00476 | outcome [7] | inhibition [8] 9.93% | inhibition [9] 10.6%
103%: nuclei count [2]
493: cell count [1]

N#CC1=C(N)N2C(=C(C#N)C13CCCCC3)SC1CCCCC12O (stereo not given)
116%: nuclei count [3]
322: cell count [1]
91.5%: nuclei count [2]
inactive: inhibition [1] 11.4% | inhibition of aggregation [2] 3.6% | inhibition [3] -4.6% | fluorescence slope [4] -0.405 | NADPH fluorescence slope [5] 1.2e-05 | slope [6] 0.00499 | outcome [7] | inhibition [8] 19% | inhibition [9] 24.3%

C=CCC1(O)C(=O)Nc2ccccc21 (stereo not given)
585: cell count [1]
inactive: inhibition [1] -13.3% | inhibition of aggregation [2] -5.5% | inhibition [3] -66.6% | fluorescence slope [4] -0.339 | NADPH fluorescence slope [5] -5.2e-05 | slope [6] 0.00522 | outcome [7] | inhibition [8] 16.6% | inhibition [9] 18.3%
106%: nuclei count [2]
115%: nuclei count [3]

O=C(O)c1ccc(S(=O)(=O)Cc2ccccc2)cc1
422: cell count [1]
113%: nuclei count [3]
88.3%: nuclei count [2]
inactive: inhibition [1] 11.4% | inhibition of aggregation [2] 3% | inhibition [3] -81.2% | fluorescence slope [4] -0.421 | NADPH fluorescence slope [5] 7.6e-07 | slope [6] 0.00596 | outcome [7] | inhibition [8] 16.7% | inhibition [9] 11.3%

O=C(Nc1ccccc1C(=O)O)c1cccc(NC(=O)c2ccc(Br)o2)c1
161%: nuclei count [3]
inactive: inhibition [1] -9.3% | inhibition of aggregation [2] -2.4% | inhibition [3] -26.5% | fluorescence slope [4] -0.441 | NADPH fluorescence slope [5] -4e-05 | slope [6] 0.00477 | outcome [7] | inhibition [8] 6.35% | inhibition [9] 8.3%
489: cell count [1]
99.2%: nuclei count [2]

COc1ccccc1NC(=O)NC(N)=O
inactive: inhibition [1] 0.5% | inhibition of aggregation [2] -22.8% | inhibition [3] -36.1% | fluorescence slope [4] -0.386 | NADPH fluorescence slope [5] 4.8e-06 | slope [6] 0.00503 | outcome [7] | inhibition [8] 2.43% | inhibition [9] 1.16%
104%: nuclei count [2]
115%: nuclei count [3]
580: cell count [1]

CCOc1ccc(NC(=O)COC(=O)Cn2cnnn2)cc1OCC
72.6%: nuclei count [3]
inactive: inhibition [1] -19.6% | inhibition of aggregation [2] 11.4% | inhibition [3] 33.9% | fluorescence slope [4] -0.468 | NADPH fluorescence slope [5] -2.6e-05 | slope [6] 0.00481 | outcome [7] | inhibition [8] 10.8% | inhibition [9] 9.82%
57.8%: nuclei count [2]
373: cell count [1]

COc1ccccc1CC(=O)NCC1CCCO1 (stereo not given)
130%: nuclei count [3]
107%: nuclei count [2]
inactive: inhibition [1] -15.9% | inhibition of aggregation [2] 8.9% | inhibition [3] -2.8% | fluorescence slope [4] -0.329 | NADPH fluorescence slope [5] -4.4e-05 | slope [6] 0.00554 | outcome [7] | inhibition [8] 11.5% | inhibition [9] 17.7%
346: cell count [1]

COc1cccc(OCc2nnc(SCC(=O)OCc3ccccc3)o2)c1
99.2%: nuclei count [2]
inactive: inhibition [1] 3.3% | inhibition of aggregation [2] 1.6% | inhibition [3] -31.4% | fluorescence slope [4] -0.267 | NADPH fluorescence slope [5] -4.9e-06 | slope [6] 0.00652 | outcome [7] | inhibition [8] 10.1% | inhibition [9] 7.69%
328: cell count [1]
108%: nuclei count [3]

CCOC(=O)c1ccc(NC(=O)N2CCN(Cc3cccc(F)c3)CC2)cc1
109%: nuclei count [3]
688: cell count [1]
inactive: inhibition [1] -1.4% | inhibition of aggregation [2] -19% | inhibition [3] -126% | fluorescence slope [4] -0.424 | NADPH fluorescence slope [5] -5e-05 | slope [6] 0.00506 | outcome [7] | inhibition [8] 5.73% | inhibition [9] 7.2%
97.2%: nuclei count [2]

Cc1nn(-c2ccccc2)c2[nH]c(C(F)(F)F)cc(=O)c12
97.8%: nuclei count [3]
103%: nuclei count [2]
inactive: inhibition [1] 0.7% | inhibition of aggregation [2] 17.9% | inhibition [3] -10.5% | fluorescence slope [4] -0.411 | NADPH fluorescence slope [5] -4.4e-05 | slope [6] 0.00725 | outcome [7] | inhibition [8] 5.93% | inhibition [9] -1.53%
364: cell count [1]

COc1cccc(N2C(=O)N(c3ccccc3Cl)C3CS(=O)(=O)CC32)c1 (stereo not given)
inactive: inhibition [1] -0.4% | inhibition of aggregation [2] -6% | inhibition [3] -47.6% | fluorescence slope [4] -0.336 | NADPH fluorescence slope [5] -1.8e-05 | slope [6] 0.00497 | outcome [7] | inhibition [8] 15.6% | inhibition [9] 20%
366: cell count [1]
118%: nuclei count [2]
122%: nuclei count [3]

O=C(CSc1nnnn1-c1ccccc1)Nc1ccc(Cl)cc1
108%: nuclei count [2]
inactive: inhibition [1] -0.2% | inhibition of aggregation [2] 17.5% | inhibition [3] -73.4% | fluorescence slope [4] -0.377 | NADPH fluorescence slope [5] 4e-06 | slope [6] 0.00622 | outcome [7] | inhibition [8] -14.3% | inhibition [9] -15.3%
67.8%: nuclei count [3]
561: cell count [1]

CC(=O)Nc1c(O)n(C)c2ccccc12
638: cell count [1]
inactive: inhibition [1] -24.1% | inhibition of aggregation [2] 4.1% | inhibition [3] 25.2% | fluorescence slope [4] -0.445 | NADPH fluorescence slope [5] 3.6e-05 | slope [6] 0.00514 | outcome [7] | inhibition [8] -8.37% | inhibition [9] 2.01%
100%: nuclei count [3]
104%: nuclei count [2]

CCOC(=O)c1c(C)oc2ccc(NS(=O)(=O)c3ccc4c5c(cccc35)C(=O)N4)cc12
429: cell count [1]
inactive: inhibition [1] 6.5% | inhibition of aggregation [2] -5.8% | inhibition [3] -185% | fluorescence slope [4] -0.223 | NADPH fluorescence slope [5] -1.1e-05 | slope [6] 0.00563 | outcome [7] | inhibition [8] 21.2% | inhibition [9] 2.01%
114%: nuclei count [3]
99%: nuclei count [2]

COCCNC(=O)C(c1ccc(C)o1)N(Cc1cccs1)C(=O)c1snc(C(N)=O)c1N (stereo not given)
387: cell count [1]
117%: nuclei count [3]
inactive: inhibition [1] 3.5% | inhibition of aggregation [2] 6.6% | inhibition [3] -93.7% | fluorescence slope [4] -0.379 | NADPH fluorescence slope [5] -4.3e-05 | slope [6] 0.00484 | outcome [7] | inhibition [8] -13.8% | inhibition [9] -11.9%
96.3%: nuclei count [2]

COc1cc(CO)cc(-c2cc(CO)cc(OC)c2OC)c1OC
76.2%: nuclei count [2]
547: cell count [1]
inactive: inhibition [1] 3.5% | inhibition of aggregation [2] 19.5% | inhibition [3] 49.8% | fluorescence slope [4] -0.367 | NADPH fluorescence slope [5] -5.9e-05 | slope [6] 0.00523 | outcome [7] | inhibition [8] 11.3% | inhibition [9] 15.6%
60.6%: nuclei count [3]

COc1ccccc1N(CC(=O)NC1CCCC1)C(=O)c1csnn1
109%: nuclei count [2]
126%: nuclei count [3]
723: cell count [1]
inactive: inhibition [1] -1.7% | inhibition of aggregation [2] 10.7% | inhibition [3] -49.4% | fluorescence slope [4] -0.365 | NADPH fluorescence slope [5] -2.7e-05 | slope [6] 0.00495 | outcome [7] | inhibition [8] -0.44% | inhibition [9] 1.68%

COC(=O)CSc1nnc(CSc2nc(C)cc(C)n2)n1Cc1ccco1
567: cell count [1]
135%: nuclei count [3]
inactive: inhibition [1] 5.2% | inhibition of aggregation [2] -0.5% | inhibition [3] -50.8% | fluorescence slope [4] -0.404 | NADPH fluorescence slope [5] -2.4e-05 | slope [6] 0.00459 | outcome [7] | inhibition [8] 1.21% | inhibition [9] 3.66%
99.8%: nuclei count [2]

O=C(O)CC(C(=O)Nc1cccc(C(F)(F)F)c1)C1CCCO1 (stereo not given)
92.1%: nuclei count [3]
inactive: inhibition [1] -10.1% | inhibition of aggregation [2] 9.8% | inhibition [3] 2.3% | fluorescence slope [4] -0.375 | NADPH fluorescence slope [5] -2.9e-05 | slope [6] 0.00461 | outcome [7] | inhibition [8] -2.64% | inhibition [9] 7.18%
548: cell count [1]
101%: nuclei count [2]
